According to ChEMBL document CHEMBL4387759, “Discovery of novel N-methyl carbazole tethered rhodanine derivatives as direct inhibitors of Mycobacterium tuberculosis InhA” (Bioorg Med Chem Lett, 2019):
Converted amounts (≈) assume the structure as drawn.

Key:
[1] = biological target: T1, Enoyl-[acyl-carrier-protein] reductase [NADH] (Mycobacterium tuberculosis) (UniProt P9WGR1); assay: Inhibition of Mycobacterium tuberculosis InhA at 5 uM using DDCoA as substrate relative to control
T1 sequence (whole entry): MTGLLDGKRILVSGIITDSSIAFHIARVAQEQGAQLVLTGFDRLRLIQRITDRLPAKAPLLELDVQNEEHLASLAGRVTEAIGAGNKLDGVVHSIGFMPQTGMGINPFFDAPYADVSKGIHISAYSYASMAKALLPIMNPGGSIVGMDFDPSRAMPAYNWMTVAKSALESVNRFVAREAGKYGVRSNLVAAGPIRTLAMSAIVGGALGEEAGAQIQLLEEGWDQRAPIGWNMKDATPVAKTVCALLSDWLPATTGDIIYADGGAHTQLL
How it was run: (§1)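 InhA enzyme assay run in triplicate with 2-trans-dodecenoyl-CoA as substrate analogue; inhibition followed as NADH oxidation to NAD+ at 340 nm. Compounds screened at 50 μM, selected ones also at 5 μM; IC50 from 4-parameter curve fit; GEQ as reference inhibitor.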

Vero = assay: Cytotoxicity against African green monkey Vero cells measured after 72 hrs by MTS-PMS assay; format: cell-based; conditions: Chlorocebus sabaeus
How it was run: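 Cells exposed 72 h; viability read with a non-radioactive cell proliferation assay; IC50 determined.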

[2] = tested on: Mycobacterium tuberculosis; assay: Antimycobacterial activity against Mycobacterium tuberculosis H37Rv incubated for 5 days under aerobic condition by fluorescence assay; format: functional, organism-based; conditions: 120 h
How it was run: (§2)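 M. tuberculosis H37Rv grown aerobically; dual read-out assay (OD590 plus fluorescence); MIC and IC50 values reported; run at IDRI under NIAID screening programme.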

[3] = biological target: T2, Enoyl-[acyl-carrier-protein] reductase [NADH] (Mycobacterium tuberculosis, UniProt P9WGR1); assay: Inhibition of Mycobacterium tuberculosis InhA using DDCoA as substrate; how it was run: as §1
T2 sequence (P9WGR1 whole entry): T1 sequence (whole entry)

[4] = Selectivity index, ratio of IC50 for African green monkey Vero cells to IC50 for Mycobacterium tuberculosis H37Rv; format: toxicity; conditions: read-out: Ratio IC50
How it was run: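 Ratio of cytotoxicity IC50 to H37Rv IC50; not calculated where H37Rv IC50 >100.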

[5] = tested on: Mycobacterium tuberculosis; assay: Antimycobacterial activity against Mycobacterium tuberculosis H37Rv; format: functional; how it was run: as §2

Structure (SMILES)	inhibition [1] [%]	IC50 (Vero) [µM]	MIC [2] [µM]	IC50 [3] [µM]	selectivity ratio [4]	IC50 [2] [µM]	MIC [5] [µM]
Cn1c2ccccc2c2cc(/C=C3\SC(=S)N(c4ccc(C(=O)O)cc4)C3=O)ccc21	54	263	> 100	2.82	–	–	–
O=C(c1ccc2[nH]ccc2c1)N1CCN(C2c3ccccc3-c3ccccc32)CC1	–	–	> 50	–	–	–	–
COC(=O)c1ccc(N2C(=O)/C(=C/c3ccc4c(c3)c3ccccc3n4C)SC2=S)cc1	–	222	> 100	–	–	–	–
Cn1c2ccccc2c2cc(/C=C3\SC(=S)N(c4cccc(C(F)(F)F)c4)C3=O)ccc21	–	167	> 100	–	–	–	–
COc1ccc(-c2nnc(N3C(=O)/C(=C/c4ccc5c(c4)c4ccccc4n5C)SC3=S)s2)cc1	–	258	> 100	–	–	–	–
Cn1c2ccccc2c2cc(/C=C3\SC(=S)N(c4ccccc4)C3=O)ccc21	–	240	> 100	–	3.2	75	–
Cn1c2ccccc2c2cc(/C=C3\SC(=S)N(c4nnc(-c5ccc(Br)cc5)s4)C3=O)ccc21	–	165	> 100	–	–	–	–
Cc1cc(=O)oc2cc(N3C(=O)/C(=C/c4ccc5c(c4)c4ccccc4n5C)SC3=S)ccc12	–	296	20 (≈ 9.65 µg/mL)	–	14.8	20	–
COc1ccc(N2C(=O)/C(=C/c3ccc4c(c3)c3ccccc3n4C)SC2=S)cc1OC	–	261	50 (≈ 23 µg/mL)	–	5.2	50	–
Cn1c2ccccc2c2cc(/C=C3\SC(=S)N(c4nnc(-c5ccccc5Cl)s4)C3=O)ccc21	–	239	> 100	–	–	–	–
Cn1c2ccccc2c2cc(/C=C3\SC(=S)N(c4nnc(-c5ccc(Cl)cc5)s4)C3=O)ccc21	–	245	> 100	–	–	–	–
Cn1c2ccccc2c2cc(/C=C3\SC(=S)N(c4cc(C(=O)O)cc(C(=O)O)c4)C3=O)ccc21	12	210	> 100	–	–	–	–
Cn1c2ccccc2c2cc(/C=C3\SC(=S)N(c4nnc(-c5ccccc5F)s4)C3=O)ccc21	–	208	> 100	–	–	–	–
Cn1c2ccccc2c2cc(/C=C3\SC(=S)N(c4cccc(O)c4)C3=O)ccc21	10	289	> 100	–	11.6	25	–
Cn1c2ccccc2c2cc(/C=C3\SC(=S)N(c4nnc(-c5cccc(Cl)c5)s4)C3=O)ccc21	–	193	> 100	–	–	–	–
Cc1cc(=O)[nH]c2cc(N3C(=O)/C(=C/c4ccc5c(c4)c4ccccc4n5C)SC3=S)ccc12	–	277	> 100	–	–	–	–
Cn1c2ccccc2c2cc(/C=C3\SC(=S)N(c4ccc(Cl)cc4)C3=O)ccc21	–	213	> 100	–	–	–	–
COc1ccc(-c2csc(N/N=C/c3ccc4c(c3)c3ccccc3n4C)n2)cc1OC	–	–	–	–	–	–	21 (≈ 9.29 µg/mL)
COc1cccc(N2C(=O)/C(=C/c3ccc4c(c3)c3ccccc3n4C)SC2=S)c1	–	235	> 100	–	–	–	–
COc1cc(N2C(=O)/C(=C/c3ccc4c(c3)c3ccccc3n4C)SC2=S)cc(OC)c1OC	–	185	> 100	–	–	–	–
